The list is not random: actives were taken first. Their share in the collection is about 3%.
HIF act: HIF pathway transcriptional activators, primary screen, cell-based, U2OS HRE-luciferase, luminescence; actives 0.32% (n = 300,000); activation, % at 7.5 µM (by protocol); U2OS HRE-luciferase reporter; normalized: DMSO 0%, desferrioxamine 100%;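 active means mean activation of at least 10% of the iron chelator positive control signal, with at least half of replicates also reaching 10%; inconclusive means mean and replicate majority disagree about reaching 10%; inactive means mean and most replicates under 10%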
V-ATPase pH: regulators of yeast V-ATPase proton pumping, primary screen, pHLuorin cytosolic pH fluorescence; S. cerevisiae; response, % at 10 µM; actives 0.37% (n = 350,000); AID 504577, 2011; in the data active means response mostly above about 7.3%, no sharp cut-off; inactive means mostly below about 5.4%; further: actives read high
T cruzi inh: inhibitors of intracellular T. cruzi growth, primary screen, luminescence, NIH3T3 host cells; actives 1.4% (n = 300,000); inhibition, % (no concentration beside the values); T. cruzi beta-gal in NIH3T3, 90 h;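 active means mean inhibition across valid replicates above about 55%, limit read from the data; inconclusive means mean below that limit but half or more replicates reach it; inactive means mean below it, under half of replicates reach it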;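 further: signal also drops with host cell toxicity which is not excluded here; 0% = plate median of DMSO wells and 100% = zero luminescence signal; higher percent means less beta-gal luminescence so fewer parasites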
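Material: NIH/3T3 host cells with β-galactosidase reporter T. cruzi; Input: 5,000 host fibroblasts per well; Medium: DMEM, 2% fetal bovine serum; Compound: 50 nL DMSO compound solution per well; Schedule: 3 h host attachment, then at least 90 h co-culture; Detection: luminescent β-galactosidase signal after 60 min lysis.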
CendR NRP1 mod: modulators of CendR peptide binding to NRP-1, primary screen, biochemical, fluorescence polarization, uHTS. Neuropilin-1 (Homo sapiens), O14786. FAM-RPARPAR peptide binding to NRP-1. inhibition, % at 25 µM. actives 0.85% (n = 360,000);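 active means inhibition or corrected inhibition above about 18%, plus a signal ratio from 0.5 to 1.5, limit read from the data, passing the limit was not always enough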
Target sequence (O14786 whole entry, looked up): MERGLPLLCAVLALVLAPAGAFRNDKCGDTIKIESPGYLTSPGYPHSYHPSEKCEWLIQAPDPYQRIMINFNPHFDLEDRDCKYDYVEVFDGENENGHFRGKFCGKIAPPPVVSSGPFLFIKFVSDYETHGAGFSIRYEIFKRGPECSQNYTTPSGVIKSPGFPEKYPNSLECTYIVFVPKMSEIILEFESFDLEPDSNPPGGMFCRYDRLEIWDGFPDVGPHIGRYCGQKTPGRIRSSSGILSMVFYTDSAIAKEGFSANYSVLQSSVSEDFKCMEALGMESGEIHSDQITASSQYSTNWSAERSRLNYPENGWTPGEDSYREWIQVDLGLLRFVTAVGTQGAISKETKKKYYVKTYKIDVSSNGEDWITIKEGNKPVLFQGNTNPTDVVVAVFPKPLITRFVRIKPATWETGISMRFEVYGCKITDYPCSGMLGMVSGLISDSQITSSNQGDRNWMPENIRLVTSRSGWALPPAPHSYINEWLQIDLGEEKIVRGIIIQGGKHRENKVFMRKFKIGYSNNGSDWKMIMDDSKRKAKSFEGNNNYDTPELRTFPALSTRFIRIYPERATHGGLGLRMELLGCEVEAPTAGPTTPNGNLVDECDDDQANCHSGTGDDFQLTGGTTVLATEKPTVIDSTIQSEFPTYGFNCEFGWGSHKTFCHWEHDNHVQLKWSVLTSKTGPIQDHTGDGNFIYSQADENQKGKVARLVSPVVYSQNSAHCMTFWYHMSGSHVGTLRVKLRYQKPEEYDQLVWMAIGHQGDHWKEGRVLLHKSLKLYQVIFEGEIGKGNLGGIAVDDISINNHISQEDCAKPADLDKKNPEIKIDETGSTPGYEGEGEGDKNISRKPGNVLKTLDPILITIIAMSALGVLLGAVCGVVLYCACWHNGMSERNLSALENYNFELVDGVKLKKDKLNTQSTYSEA
Yeast superoxide: reduction of superoxide in aged yeast, primary screen, HTS; S. cerevisiae aged cells, superoxide DHE fluorescence; stronger effect = lower value; superoxide response (% of plate mean), % at 10 µM; actives 0.18% (n = 330,000);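 active means superoxide response under a set limit, about three screen SD below normal, cut at about 65% in these data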;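 further: yeast aged for seven days with compound at 30 °C before DHE staining; 100% = average MFI of all compound-treated wells on the plate with controls excluded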
AI-2 QS modul: Vibrio harveyi AI-2 quorum sensing modulators, primary screen, JMH597 strain, luminescence/OD600 ratio; actives 0.4% (n = 300,000); Vibrio harveyi JMH597 AI-2 luminescence/OD600 ratio, 9 h; stronger effect = lower value; strain lacks LuxN and CqsS sensors; 0 = neutral-control median; activity change, % at 7.5 µM; in the data active means activity change below about -75%, passing the limit was not always enough; inconclusive means no clear call, values can overlap the other calls;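 further: luminescence divided by OD600 gain over 9 h not by final OD600 alone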
An asterisk follows results filed as active; ? = inconclusive; . = no result given.

SMILES	HIF act	V-ATPase pH	T cruzi inh	CendR NRP1 mod	Yeast superoxide	AI-2 QS modul
CCCCNC(=S)N1CCN(Cc2ccc3c(c2)OCO3)CC1	0	-2	-4	-6	92	36
CCOC(=O)C[C@H]1c2cc(C(F)(F)F)ccc2S(=O)(=O)N1C(C)C	0	0	-15	34*	99	13
Nc1ccn(CC(=O)NCc2ccc3[nH]ccc3c2)c(=O)n1	.	0	.	32*	80	.
O=C(CCl)Nc1ccc(N2CCCCCC2)cc1	0	-1	9	43*	100	-55
Cn1c(Oc2ccccc2)c(C=O)c2ccccc21	0	3	15	-12	111	12
COC(=O)c1cnc2ccccc2n1	0	-2	-7	-2	95	-4
O=C(NCc1ccco1)C12CC3CC(CC(C3)C1)C2	0	0	-4	-2	101	10
COc1ccc(N2C(S)=C(C#N)C(=O)NC23CCCCC3)cc1	0	2	-22	13	98	23
COc1cccc(NC(=O)CCc2nnc3ccc(NCc4ccco4)nn23)c1	0	2	-7	-4	109	4
OC(COc1ccccc1)CN1CCCC1 (stereo unspecified)	0	-3	-1	11	97	19
COc1ccc2nc(NC(=O)c3cccs3)sc2c1	21*	-1	11	2	106	16
CCn1cc(/C=C/c2cc[n+](C)cc2)c2ccccc21	-21	0	55*	144	74	13
CCOc1cc(CNc2cccc3ccccc23)cc(Br)c1OCC(=O)NC(C)(C)C	-1	-1	55*	2	103	9
CCOc1ccc(/C=C/C(=O)N(CC)CC(=O)Nc2c(F)cccc2F)cc1OC	.	0	.	22*	.	.
CN1CCN(CC(=O)Nc2c(C(=O)C3CC3)oc3ccccc23)CC1	0	-2	4	5	100	4
Cc1ccc(OCc2nnc(SCc3cc(=O)[nH]c4ccccc34)o2)cc1	0	-1	-1	7	100	18
Cc1cc(Nc2nc3ccccc3[nH]c2=O)n(-c2ccccc2)n1	.	1	.	-3	93	.
CCOC(=O)c1sc(=S)n(-c2ccccc2)c1C	19*	-5	-18	-2	100	6
O=C(Nc1ccccc1Cl)NC1(C(=O)NCc2cccnc2)CCCCC1	-1	2	-7	25*	98	-14
CCOc1cc(CNc2ccc(N3CCCCC3)cc2)cc(Br)c1OCC(=O)NC(C)(C)C	-1	4	58*	-3	74	22
Cc1ccc(O)c(NC(=O)c2ccc3c(c2)C(=O)N(Cc2ccco2)C3=O)c1	32*	-5	-12	-3	109	38
CCOc1cc(CNC2CCCC2)cc(Cl)c1OCc1ccc(F)cc1	-47	4	-13	11	106	11
Cc1ccc(S(=O)(=O)c2ncccc2N)cc1	-1	0	-13	56*	89	?
Fc1ccc(OCCCCCn2ccnc2)cc1	0	-4	55*	11	97	-55
CC1CCCN(C(=O)CCCNC(=O)c2ccc(Cl)cc2)C1 (stereo unspecified)	0	-3	3	15	106	17
SMILES	HIF act	V-ATPase pH	T cruzi inh	CendR NRP1 mod	Yeast superoxide	AI-2 QS modul
CC1(C)C(=O)Nc2ccccc2N1C(=O)CN1C(=O)NC(CCc2ccccc2)C1=O (stereo unspecified)	0	6	-13	-4	105	22
Cn1cnc([N+](=O)[O-])c1NC(C)(C)C	0	6	-12	29*	99	-3
Cn1c(=O)oc2cc(S(=O)(=O)Nc3ccccc3O)ccc21	0	4	-9	35*	96	17
CCN1CCN(c2ccc(S(=O)(=O)N3CCCCC3)cc2NC(=O)Cc2ccccc2F)CC1	0	2	55*	6	97	31
C#CC[N+]1(CC#Cc2ccccc2)CCCCC1	-1	0	-11	0	105	22
Cc1ccnc(NC(=O)CCC(=O)N(CC(=O)NC2CCCCC2)Cc2ccccc2)c1	0	-1	5	31*	106	1
O=[N+]([O-])c1ccc(C=Nc2cccc3ccccc23)s1	0	2	61*	-9	115	30
O=C(Cn1nc(CNc2ccc(Cl)cc2)[n+]2c1CCCCC2)c1ccccc1	1	-1	18	3	106	15
O=c1nc(N/N=C/c2ccccn2)cn[nH]1	8	0	-20	8	96	-88*
CC(=O)Nc1cccc2cc(S(=O)(=O)O)ccc12	.	.	.	11	.	.
CSc1cccc(CN2CCCC(CO)(Cc3cccc(Cl)c3)C2)c1 (stereo unspecified)	0	-3	62*	3	112	20
CC(=O)C1=C(c2ccccc2)NC(=S)NC1c1cc(Cl)c(OC(C)C)c(Cl)c1 (stereo unspecified)	0	1	61*	-6	94	21
CCn1c(SCC(=O)Nc2nccs2)nnc1-c1ccc(C)cc1	-1	-2	-10	-4	100	-11
O=C(O)C1CC(O)CN1S(=O)(=O)c1ccc2ccccc2c1 (stereo unspecified)	.	0	.	1	101	.
C#CCOCCOCCOCCNc1nc(N2CCN(C(=O)CCCCCCCCCCNC(=O)Cn3cc(C[C@@H](C)O)nn3)CC2)nc(N2CCN(C(=O)CCCCCCCCCCNC(=O)[C@@H]([C@H](C)CC)n3cc(CCCCCN)nn3)CC2)n1	.	11	.	2	99	.
COc1ccc([C@H]2CC(=O)C=C(c3ccc(C)cc3)C2)cc1OC	.	0	.	-5	91	.
Cc1ccc(NC(=O)C2=CC(c3ccc(C)cc3)=NS(=O)(=O)N2C)cc1	0	11	-4	21*	93	0
Cc1onc(-c2ccccc2Cl)c1C(=O)NCCCN1CCOCC1	0	3	9	13	94	13
CCOC(=O)N1CCC(N2C(=O)c3ccccc3C2Nc2ccc3c(C)cc(=O)oc3c2)CC1 (stereo unspecified)	-1	-3	-5	-14	96	-2
COc1ccc(-c2cc(C(F)F)n3ncc(C(=O)N4CCCCC4)c3n2)cc1	0	2	89*	12	97	25
O=C(Nc1ccc(S(=O)(=O)N2CCc3ccccc32)cc1)c1ccc2c(c1)OCO2	1	-1	57*	4	123	18
CCn1cc(C(=O)N2CCN(c3ccccn3)CC2)c2cc(OC)c(OC)cc2c1=O	.	2	.	5	106	.
Cc1ccc(N2CCN(C3C(=O)Nc4ccccc4-n4nnnc43)CC2)cc1 (stereo unspecified)	.	.	.	4	.	.

From PubChem BioAssay
